Data on 26 compounds can be found in ChEMBL document CHEMBL1134544, “Novel selective PDE4 inhibitors. 1. Synthesis, structure-activity relationships, and molecular modeling of 4-(3,4-dimethoxyphenyl)-2H-phthalazin-1-ones and analogues” (J Med Chem, 2001).

The target in one test is Phosphodiesterase 4 (Homo sapiens, UniProt P27815+Q08499+Q07343+Q08493). Description: Inhibition of PDE4 in the cytosol of human neutrophils. The class given is protein assay. The procedure, abridged:
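Cytosol of human polymorphonuclear leukocytes from leukocyte concentrates, with motapizone 1 µM to suppress platelet PDE3. [3H]cAMP hydrolysis (0.5 µM cAMP, Tris-HCl pH 7.4, 5 mM MgCl2), 5 min preincubation plus 15 min at 37 °C. Snake venom nucleotidase step, ion-exchange separation, scintillation counting.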

For a further test, the target named is Phosphodiesterase 3 (Homo sapiens, UniProt Q14432+Q13370). Briefly: Inhibition of PDE3 in homogenates of human blood platelets. Put shortly: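 PDE3 from human blood platelet homogenates. Radiometric assay: 50 mM Tris-HCl pH 7.4, 5 mM MgCl2, 0.5 µM cAMP plus [3H]cAMP; 5 min preincubation then 15 min at 37 °C; HCl stop, Crotalus atrox 5'-nucleotidase, QAE Sephadex separation, blank-corrected counts. Inhibitors at 0.5% DMSO final; IC50 by nonlinear regression; two independent determinations in triplicate.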

Structures are written as SMILES.

Regarding `COc1ccc(C2=NN(c3ccccc3)C(=O)[C@@H]3CC=CC[C@@H]23)cc1OC`, the “Log IC50” value at Phosphodiesterase 4 is on record as -6.1.

Regarding `COc1ccc(C2=NN(c3ccccc3)C(=O)[C@@H]3CCCC[C@@H]23)cc1OC`, the “Log IC50” value at Phosphodiesterase 4 was -5.1. On to `COc1ccc(-c2nn(-c3ccccc3)c(=O)c3ccccc23)cc1OC`, for which the “Log IC50” value on Phosphodiesterase 4 is listed as -5.8. Take `COc1ccc(C2=NN(Cc3ccccc3)C(=O)CC2)cc1OC`: the figures for the “Log IC50” value at Phosphodiesterase 4 and on Phosphodiesterase 3 were -7.1 and -5.3, respectively.

Take `COc1ccc(C2=NN(Cc3ccccc3)C(=O)[C@@H]3CCCC[C@H]23)cc1OC`: the “Log IC50” value at Phosphodiesterase 4 is -8.1. Consider `COc1ccc(-c2nn(Cc3ccccc3)c(=O)c3c2CCCC3)cc1OC`, for which, at Phosphodiesterase 4, the “Log IC50” value is on record as -5.8. For `COc1ccc(C2=NNC(=O)[C@@H]3CCCC[C@@H]23)cc1OC`, the “Log IC50” value at Phosphodiesterase 4 is given as -5.3. In the case of `COc1ccc(C2=NN(c3ccccc3)C(=O)[C@@H]3CC=CC[C@H]23)cc1OC`, the “Log IC50” value at Phosphodiesterase 4 was -7.9.

Regarding `COc1ccc(C2=NN(c3ccccc3)C(=O)C(C)C2C)cc1OC` (stereo not given), the results for the “Log IC50” value at Phosphodiesterase 4 and on Phosphodiesterase 3 were -7.3 and under -5, respectively. Regarding `COc1ccc(-c2nn(-c3ccccc3)c(=O)c3c2CCCC3)cc1OC`, on Phosphodiesterase 4, the “Log IC50” value is recorded as -5.3. Turning to `COc1ccc(C2=NN(Cc3ccccc3)C(=O)[C@@H]3CC=CC[C@H]23)cc1OC`, on Phosphodiesterase 4, the “Log IC50” value is on record as -8.4. Take `COc1ccc(-c2nnc(O)c3c2CCCC3)cc1OC`: the “Log IC50” value on Phosphodiesterase 4 was -5.2.

Regarding `COc1ccc(C2=NN(c3ccccc3)C(=O)C(C)C2)cc1OC` (stereo not given), the “Log IC50” value is listed as -6.9 on Phosphodiesterase 4 and under -5 at Phosphodiesterase 3. On to `COc1ccc(C2=NN(c3ccccc3)C(=O)CC2C)cc1OC` (stereo not given), for which the “Log IC50” value on Phosphodiesterase 4 is reported as -6.8; on Phosphodiesterase 3, under -5.

For `COc1ccc(-c2nnc(O)c3ccccc23)cc1OC`, the “Log IC50” value at Phosphodiesterase 4 is recorded as -5.8. Regarding `COc1ccc(-c2nn(Cc3ccccc3)c(=O)c3ccccc23)cc1OC`, on Phosphodiesterase 4, the “Log IC50” value is listed as -6.5. Consider `COc1ccc(C2=NNC(=O)CC2)cc1OC`, for which the “Log IC50” value on Phosphodiesterase 4 is reported as -5.9; on Phosphodiesterase 3, -5.6. Consider `COc1ccc(C2=NN(c3ccccc3)C(=O)[C@@H]3CCCC[C@H]23)cc1OC`, for which, on Phosphodiesterase 4, the “Log IC50” value is recorded as -7.6. Regarding `COc1ccc(C2=NN(c3ccccc3)C(=O)CC2)cc1OC`, the “Log IC50” value at Phosphodiesterase 4 is -6.4; on Phosphodiesterase 3, under -5. `COc1ccc(C2=NNC(=O)CC2C)cc1OC` (stereo not given): the “Log IC50” value at Phosphodiesterase 4 is given as -6.5; at Phosphodiesterase 3 it was -6.6. Regarding `COc1ccc(C2=NNC(=O)[C@@H]3CC=CC[C@H]23)cc1OC` (relative stereo), on Phosphodiesterase 4, the “Log IC50” value is reported as -7. Take `COc1ccc(C2=NNC(=O)[C@@H]3CCCC[C@H]23)cc1OC` (relative stereo): the “Log IC50” value on Phosphodiesterase 4 is -6.4. Turning to `COc1ccc(C2=NNC(=O)C(C)C2C)cc1OC` (stereo in doubt; 3d), the “Log IC50” value on Phosphodiesterase 4 is -6.7; at Phosphodiesterase 3 it was under -5.

For the compound `COc1ccc(C2=NNC(=O)C(C)C2C)cc1OC` (stereo in doubt; 3e), the “Log IC50” value on Phosphodiesterase 4 is reported as -6.2; at Phosphodiesterase 3, -5.4. `O=c1c2cccnc2c(-c2cccc([N+](=O)[O-])c2)nn1Cc1ccncc1` [PYRIDOPYRIDAZINONE]: the “Log IC50” value at Phosphodiesterase 4 is reported as -8.3. For `COc1cc(-c2ccc(=O)[nH]n2)ccc1OC(F)F` [ZARDAVERINE], the “Log IC50” value on Phosphodiesterase 3 is recorded as -6.2.
